# Experimental data reported in ChEMBL document CHEMBL1121519, “Basic antiinflammatory compounds. N,N',N''-Trisubstituted guanidines” (J Med Chem, 1980).
# Experiments:
# [1] = Lethal dose in mice determined by Litchfield and Wilcoxon methods after peroral administration.; format: toxicity, organism-based; conditions: mouse, in vivo, po
# In short: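 Median lethal dose found after oral dosing of mice, four mice per dose level, and calculated by the Litchfield–Wilcoxon method.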
# [2] = target: T1, Cyclooxygenase (Bos taurus) (UniProt O62664+O62698); assay: Inhibition of prostaglandin synthetase in bovine seminal vesicle microsomes using Beckman liquid scintillation counter at 10 e-5 M; conditions: Microsome
# [3] = Toxic score (3) was measured as lethal dose in orally administered mice; format: toxicity, organism-based; conditions: mouse, in vivo, po
# In short: (§1)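 Score derived from mouse oral LD50 (Litchfield–Wilcoxon, four mice per dose), in mg/kg: >1000 = 3; 500-1000 = 2; <500 = 1.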
# Rattus norvegicus [4] = species on record: Rattus norvegicus; assay: Tested for inhibition in the rat paw injected with carrageenan.; format: functional; design: concentration or dose not given beside the values
# Rattus norvegicus [5] = assay: Percent inhibition of carrageenan paw edema in rat, administered orally at a dose of one tenth of oral lethal dose in mice; format: functional
# In short: (§2)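 1 h later, 0.1 mL of 1% carrageenan was injected into the right hind-paw plantar tissue. Paw swelling was measured by mercury-displacement plethysmometry 3 h after carrageenan, compared with controls.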
# Rattus norvegicus [6] = assay: Total score is the sum of scores obtained in the adjuvant arthritis, acute toxicity, carrageenan edema, and prostaglandin synthetase assay; format: functional
# Rattus norvegicus [7] = species on record: Rattus norvegicus; assay: Tested for enhancement in the rat paw not injected with carrageenan.; format: functional
# Rattus norvegicus [8] = species on record: Rattus norvegicus; assay: Average percent inhibition (arthritis score)of the swelling of both injected and non injected paw was measured; format: functional
# In short: (§3)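 Adjuvant arthritis in inbred female Lewis rats, groups of six, acclimatized 2 weeks. Arthritis induced by injecting 0.1 mL M. butyricum in mineral oil (3 mg/mL) into right hind paw plantar tissue. Oral dosing daily from adjuvant day to day 28: 10 (mg/kg)/day if mouse oral LD50 ≥1000 mg/kg, else 5 (mg/kg)/day. Swelling of injected and noninjected paws measured day 28 by mercury-displacement plethysmometry; mean percent inhibition scored 0–3.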
# Rattus norvegicus [9] = assay: Tested for percent enhancement of carrageenan paw edema in rat, administered orally at a dose of one tenth of oral lethal dose in mice; format: functional; in short: as §2
# [10] = Toxic score (1) was measured as lethal dose in orally administered mice; format: toxicity, organism-based; conditions: in vivo, po; in short: as §1
# Rattus norvegicus [11] = species on record: Rattus norvegicus; assay: Tested for inhibition in the rat paw not injected with […].; format: functional; design: concentration or dose not given beside the values
# In short: (§4)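 Adjuvant-induced arthritis, female Lewis rats, six per group: M. butyricum in mineral oil (3 mg/mL, 0.1 mL) injected into right hind paw plantar tissue. Daily oral dosing from adjuvant day to day 28, 10 or 5 (mg/kg)/day according to mouse oral LD50 (≥1000 or <1000 mg/kg). Injected and noninjected paw swelling read by mercury-displacement plethysmometry on day 28.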
# Rattus norvegicus [12] = species on record: Rattus norvegicus; assay: Average percent inhibition of the swelling of both injected and non injected paw was measured; […]; format: functional
# Rattus norvegicus [13] = species on record: Rattus norvegicus; assay: Tested for enhancement in the rat paw injected with carrageenan.; format: functional
# Rattus norvegicus [14] = species on record: Rattus norvegicus; assay: Average percent inhibition (arthritis score=0) of the swelling of both injected and non injected paw was measured; format: functional; in short: as §3
# Rattus norvegicus [15] = species on record: Rattus norvegicus; assay: Average percent inhibition (arthritis score=1) of the swelling of both injected and non injected paw was measured; […]; format: functional
# Rattus norvegicus [16] = species on record: Rattus norvegicus; assay: Average percent inhibition (arthritis score=1) of the swelling of both injected and non injected paw was measured;values ranges from: […]-[…]; format: functional
# Rattus norvegicus [17] = assay: Tested for inhibition at the dose of 5(mg/kg)/day in the rat paw not injected with carrageenan.; format: functional; conditions: in the assay text read “adjuvant” for “carrageenan”; in short: as §4
# Rattus norvegicus [18] = species on record: Rattus norvegicus; assay: Average percent inhibition (arthritis score=3) of the swelling of both injected and non injected paw was measured; format: functional; in short: as §3
# [19] = target: T1, Cyclooxygenase (Bos taurus); assay: Tested for Prostaglandin synthetase inhibition in Bovine seminal vesicle microsomes using Beckman liquid scintillation counter at 10 e-5 M; format: functional; conditions: Microsome
SMILES,LD50 [1] [mg/kg],inhibition [2] [%],Inhibition (Rattus norvegicus [5]) [%],Total score (Rattus norvegicus [6]),other results
Cc1cc(N/C(=N/C2CCCCC2)Nc2nc(C)c(C)s2)c2ccccc2n1,> 1000,87.9,54,8,LD50 [3]: > 1000 mg/kg; Inhibition (Rattus norvegicus [4]): 7%; Enhancement (Rattus norvegicus [7]): 63%; Inhibition (Rattus norvegicus [8]): <10%
Cc1cc(N/C(=N/C2CCCCC2)Nc2nc3ccccc3[nH]2)c2ccccc2n1,> 1000,7.2,,,Enhancement (Rattus norvegicus [9]): 13%
CCC(C)(C)/N=C(/Nc1nccs1)Nc1cc(C)nc2ccccc12,400,100,53,9,LD50 [10]: < 500 mg/kg; Inhibition (Rattus norvegicus [4]): 59%; Inhibition (Rattus norvegicus [11]): 55%; Inhibition (Rattus norvegicus [8]): >=50%
CCOC(=O)c1cnc(/N=C(\Nc2cc(C)nc3ccccc23)NC2CCCCC2)s1,> 1000,15.6,,,Enhancement (Rattus norvegicus [9]): 16%
Cc1cc(N/C(=N/c2ccccc2)Nc2nccs2)c2ccccc2n1,> 1000,83.8,59,10,LD50 [3]: > 1000 mg/kg; Inhibition (Rattus norvegicus [4]): 46%; Inhibition (Rattus norvegicus [11]): 47%; Inhibition (Rattus norvegicus [12]): 49%
CC(C)(C)/N=C(\Nc1nccs1)Nc1cc(C(F)(F)F)nc2ccccc12,> 1000,75.4,28,7,LD50 [3]: > 1000 mg/kg; Inhibition (Rattus norvegicus [11]): 2%; Enhancement (Rattus norvegicus [13]): 6%; Inhibition (Rattus norvegicus [14]): <10%
Cc1ccc2nc(C)cc(N/C(=N/C3CCCCC3)Nc3nccs3)c2c1,> 1000,0.6,65,6,LD50 [3]: > 1000 mg/kg; Inhibition (Rattus norvegicus [11]): 0%; Enhancement (Rattus norvegicus [13]): 21%; Inhibition (Rattus norvegicus [14]): <10%
Cc1cc(N/C(=N/C(C)(C)C)Nn2cnnc2)c2ccccc2n1,> 1000,,,,Enhancement (Rattus norvegicus [9]): 9%
CC(C)(C)/N=C(/Nc1nccs1)Nc1cccc2ccccc12,> 1000,6.9,,,Enhancement (Rattus norvegicus [9]): 19%
CCOC(=O)c1csc(/N=C(\Nc2cc(C)nc3ccccc23)NC2CCCCC2)n1,> 1000,89.8,,7,LD50 [3]: > 1000 mg/kg; Inhibition (Rattus norvegicus [4]): 4%; Inhibition (Rattus norvegicus [11]): 24%; Enhancement (Rattus norvegicus [9]): 1%; Inhibition (Rattus norvegicus [15]): 29%
Cc1cc(N/C(=N/C2CCCCCCC2)Nc2nccs2)c2ccccc2n1,> 1000,55.1,62,9,LD50 [3]: > 1000 mg/kg; Inhibition (Rattus norvegicus [4]): 21%; Enhancement (Rattus norvegicus [7]): 8%; Inhibition (Rattus norvegicus [15]): 29%
Cc1cc(N/C(=N/C2CCCCC2)Nc2nc3ccccc3s2)c2ccccc2n1,> 1000,76.1,1,6,LD50 [3]: > 1000 mg/kg; Enhancement (Rattus norvegicus [13]): 7%; Enhancement (Rattus norvegicus [7]): 4%; Inhibition (Rattus norvegicus [14]): <10%
Cc1cc(N/C(=N\CC(C)(C)C)Nc2nccs2)c2ccccc2n1,600,31.1,66,7,Inhibition (Rattus norvegicus [4]): 31%; Inhibition (Rattus norvegicus [11]): 29%; Inhibition (Rattus norvegicus [16]): 29%
CCCCC/N=C(\Nc1nccs1)Nc1cc(C)nc2ccccc12,400,-37,62,7,LD50 [3]: > 1000 mg/kg; Inhibition (Rattus norvegicus [4]): 19%; Enhancement (Rattus norvegicus [7]): 4%; Inhibition (Rattus norvegicus [16]): 29%
Cc1cc(N/C(=N\C(C)(C)C)Nc2nccs2)c2ccccc2n1,200,100,34,8,LD50 [10]: < 500 mg/kg; Inhibition (Rattus norvegicus [17]): 60%; Inhibition (Rattus norvegicus [18]): >=50%
Cc1cc(N/C(=N/C(C)(C)C)Nc2cccs2)c2ccccc2n1,> 1000,37.2,73,8,LD50 [3]: > 1000 mg/kg; Inhibition (Rattus norvegicus [4]): 16%; Inhibition (Rattus norvegicus [11]): 26%; Inhibition (Rattus norvegicus [12]): 29%
CCCCCCCCCC/N=C(\Nc1nccs1)Nc1cc(C)nc2ccccc12,> 1000,,4,,inhibition [19]: 4.5%
CCCCCCCCCCCCCCCCCC/N=C(\Nc1nccs1)Nc1cc(C)nc2ccccc12.Cl,> 1000,7,5,,
CCCc1cc(N/C(=N/C(C)(C)C)Nc2nccs2)c2ccccc2n1,600,74.1,51,,
Cc1cc(N/C(=N\C2CCCC2)Nc2nccs2)c2ccccc2n1,600,58.7,52,,
Cc1cc(N/C(=N/C2CCCCC2)Nc2nnc(C)s2)c2ccccc2n1,> 1000,36.2,56,,
Cc1csc(/N=C(\Nc2cc(C)nc3ccccc23)NC(C)(C)C)n1,600,95.1,31,9,LD50 [3]: > 1000 mg/kg; Inhibition (Rattus norvegicus [4]): 53%; Inhibition (Rattus norvegicus [11]): 59%; Inhibition (Rattus norvegicus [18]): >=50%

SMILES,LD50 [1] [mg/kg],inhibition [2] [%],Inhibition (Rattus norvegicus [5]) [%],Total score (Rattus norvegicus [6]),other results
CC(C)(C)/N=C(\Nc1ccccn1)Nc1nccs1,> 1000,6.9,83,,
CCOC(=O)c1csc(/N=C(\Nc2cc(C)nc3ccccc23)NC(C)(C)C)n1,> 1000,71.8,,,Enhancement (Rattus norvegicus [9]): 36%
CC(C)Cc1cc(N/C(=N/C(C)(C)C)Nc2nccs2)c2ccccc2n1,600,20,33,,
Cc1cc(N/C(=N/C2CCCCC2)Nc2nnc(S)s2)c2ccccc2n1,> 1000,7,36,,
Cc1nc2ccccc2c(N/C(=N/C2CCCCC2)Nc2nccs2)c1Cl,> 1000,8.1,19,,
Cc1cc(N/C(=N/C2CCCCC2)Nc2c(C)noc2C)c2ccccc2n1,> 1000,19.3,17,,
CC(C)(C)/N=C(\Nc1nccs1)Nc1ccnc2cc(Cl)ccc12,> 1000,5.5,61,7,LD50 [3]: > 1000 mg/kg; Inhibition (Rattus norvegicus [4]): 26%; Inhibition (Rattus norvegicus [11]): 8%
CC(C)(C)/N=C(\Nc1ccc2ccccc2c1)Nc1nccs1,> 1000,1.7,,,Enhancement (Rattus norvegicus [9]): 17%
Cc1cc(N/C(=N/C2CCCCC2)Nc2ccccc2)c2ccccc2n1,300,10,38,,
CCCC/N=C(/Nc1nccs1)Nc1cc(C)nc2ccccc12,800,0.6,89,6,Inhibition (Rattus norvegicus [17]): 34%; Inhibition (Rattus norvegicus [16]): 29%
c1ccc(-c2cc(N/C(=N/C3CCCCC3)Nc3nccs3)c3ccccc3n2)cc1,> 1000,14,5,,
Cc1cc(N/C(=N/C(C)(C)C)NC2NC=CS2)c2ccccc2n1 (configuration not stated),200,,41,,inhibition [19]: 1.3%
CCCCC(CC)C/N=C(/Nc1nccs1)Nc1cc(C)nc2ccccc12 (configuration not stated),> 1000,2.1,28,,
Cc1cc(N/C(=N/C2(C)CCCC2)Nc2nccs2)c2ccccc2n1,600,100,46,7,
CCC(C)(C)/N=C(\Nc1ncccn1)Nc1nccs1,> 1000,27.5,20,,
CC(C)CC(C)(C)/N=C(\Nc1ccncc1)Nc1nccs1,800,1.1,22,,
Cc1cc(N/C(=N\C(C)(C)CC(C)(C)C)Nc2nccs2)c2ccccc2n1,> 1000,49.3,25,,
CC(C)(C)/N=C(\Nc1nccs1)Nc1cc(-c2ccccc2)nc2ccccc12,> 1000,< 10,40,,
CC(C)(C)/N=C(/Nc1nccs1)Nc1cccnc1Cl,> 1000,,19,,inhibition [19]: 10.1%
CCOC(=O)c1cnc(/N=C(\Nc2cc(C)nc3ccccc23)NC(C)(C)C)s1,> 1000,15.8,16,,
CC(C)c1cc(N/C(=N/C(C)(C)C)Nc2nccs2)c2ccccc2n1,> 1000,12.4,31,,
CC(C)(C)/N=C(\Nc1ccc(Cl)cn1)Nc1nccs1,> 1000,1,31,,
